Data as given in ChEMBL document CHEMBL1159084, “Synthesis and structure-activity relationship of 1,2,4-triazole-containing diarylpyrazolyl carboxamide as CB1 cannabinoid receptor-ligand” (Bioorg Med Chem, 2010).

Key:
Cannabinoid receptor 1 [1] = biological target: Cannabinoid receptor 1 (Rattus norvegicus, UniProt P20272); experiment: Displacement of [3H]CP-55940 from CB1 receptor in Sprague-Dawley rat cerebellar membrane; parameters: species or system Cerebellum
Method in brief: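 Membranes came from cerebella of male Sprague Dawley rats (200–300 g), homogenized in TME buffer (50 mM Tris–HCl, 1 mM EDTA, 3 mM MgCl2, pH 7.4) and spun at 48,000g for 30 min at 4 °C. They were incubated 1 h at 30 °C in TME with 0.5% fatty-acid-free BSA, then filtered on PEI-soaked GF/B, washed and counted by scintillation. IC50 values are from single determinations.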

Cannabinoid receptor 2 = Cannabinoid receptor 2 (Homo sapiens, UniProt P34972); experiment: Displacement of [3H]WIN-55212-2 from human recombinant CB2 receptor expressed in CHO-K1 cell membrane; assay type: cell membranes
Method in brief: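 CB2 membranes were from CHO K-1 cells transfected with human CB2, prepared in TME buffer (pH 7.4) and incubated with 3 nM [3H]WIN55,212-2 in TME plus 0.5% fatty-acid-free BSA for 1 h at 30 °C. Bound label was filtered on PEI-soaked GF/B, washed with ice-cold buffer containing 0.1% BSA, and counted by scintillation. IC50 values are from single determinations.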

[2] = Selectivity for Sprague-Dawley rat CB1 receptor over human recombinant CB2 receptor
Method in brief: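 Selectivity is the ratio of the hCB2 IC50 to the rCB1 IC50. The hCB2 IC50 came from CHO-K1 membrane displacement of [3H]WIN55,212-2, and the rCB1 IC50 from rat cerebellar membrane binding. Both binding assays ran 1 h at 30 °C with filtration and scintillation counting.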

Cannabinoid receptor 1 [3] = biological target: Cannabinoid receptor 1 (Homo sapiens, UniProt P21554); experiment: Inverse agonist activity at human recombinant CB1 receptor expressed in CHO cells by luciferase reporter gene assay; assay type: functional, cell-based
Sequence of Cannabinoid receptor 1 (Homo sapiens, UniProt P21554) (P21554 whole entry): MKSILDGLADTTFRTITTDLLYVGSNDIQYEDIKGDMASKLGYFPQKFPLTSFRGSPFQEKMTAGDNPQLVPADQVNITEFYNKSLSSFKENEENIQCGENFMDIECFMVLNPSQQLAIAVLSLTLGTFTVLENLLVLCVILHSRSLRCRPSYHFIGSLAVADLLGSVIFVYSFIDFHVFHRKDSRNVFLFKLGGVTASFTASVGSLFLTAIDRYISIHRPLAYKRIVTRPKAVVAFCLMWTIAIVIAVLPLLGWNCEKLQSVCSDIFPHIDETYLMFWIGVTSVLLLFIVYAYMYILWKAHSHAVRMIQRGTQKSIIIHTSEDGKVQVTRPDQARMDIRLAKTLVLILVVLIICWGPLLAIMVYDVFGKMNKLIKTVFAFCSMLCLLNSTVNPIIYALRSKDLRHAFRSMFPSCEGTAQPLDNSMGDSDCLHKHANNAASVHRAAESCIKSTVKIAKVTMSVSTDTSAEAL

Sequence of Cannabinoid receptor 1 (Rattus norvegicus, UniProt P20272) (P20272 whole entry): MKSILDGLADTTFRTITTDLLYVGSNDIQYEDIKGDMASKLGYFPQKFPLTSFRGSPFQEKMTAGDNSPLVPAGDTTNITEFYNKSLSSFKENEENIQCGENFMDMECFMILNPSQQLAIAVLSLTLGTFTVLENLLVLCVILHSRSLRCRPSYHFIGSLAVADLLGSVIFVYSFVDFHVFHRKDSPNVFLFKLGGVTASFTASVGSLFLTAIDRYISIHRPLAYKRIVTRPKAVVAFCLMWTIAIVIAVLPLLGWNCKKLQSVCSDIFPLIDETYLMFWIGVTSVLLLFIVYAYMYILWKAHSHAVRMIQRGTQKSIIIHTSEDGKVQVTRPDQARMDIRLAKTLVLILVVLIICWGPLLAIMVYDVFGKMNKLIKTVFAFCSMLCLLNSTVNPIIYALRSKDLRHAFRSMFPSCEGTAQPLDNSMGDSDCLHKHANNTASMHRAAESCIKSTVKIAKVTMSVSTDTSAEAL
Sequence of Cannabinoid receptor 2 (P34972 whole entry): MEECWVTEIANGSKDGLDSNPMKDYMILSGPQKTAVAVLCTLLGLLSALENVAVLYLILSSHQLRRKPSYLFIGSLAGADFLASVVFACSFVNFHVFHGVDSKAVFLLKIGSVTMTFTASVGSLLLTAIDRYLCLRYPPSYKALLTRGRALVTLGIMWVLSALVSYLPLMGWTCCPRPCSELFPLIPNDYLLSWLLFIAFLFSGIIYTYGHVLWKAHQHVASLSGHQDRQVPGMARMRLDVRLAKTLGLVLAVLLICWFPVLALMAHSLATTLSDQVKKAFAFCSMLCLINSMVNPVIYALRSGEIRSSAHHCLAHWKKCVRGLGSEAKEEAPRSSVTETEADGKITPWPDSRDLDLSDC

SMILES | IC50 (Cannabinoid receptor 1 [1]) | IC50 (Cannabinoid receptor 2) | Ratio IC50 [2] | IC50 (Cannabinoid receptor 1 [3])
O=C(NC1CCCCC1)c1nn(-c2ccccc2Cl)c(-c2ccc(Br)cc2)c1Cn1cncn1 | 1.6 nM | 4060 nM | 2540 | 
O=C(c1nn(-c2ccccc2Cl)c(-c2ccc(Br)cc2)c1Cn1cncn1)N1CCN(c2cccc(Cl)c2Cl)CC1 | 2.22 nM | 582 nM | 262 | 
CC(NC(=O)c1nn(-c2ccccc2Cl)c(-c2ccc(Cl)cc2)c1Cn1cncn1)c1ccc(Br)cc1 (configuration not stated) | 1.8 nM | 3510 nM | 1950 | 
O=C(c1nn(-c2ccccc2Cl)c(-c2ccc(Br)cc2)c1Cn1cncn1)N1CCN(c2cccc(Cl)c2)CC1 | 2.28 nM | 296 nM | 130 | 
O=C(NC1(c2ccc(Cl)cc2)CC1)c1nn(-c2ccccc2Cl)c(-c2ccc(Br)cc2)c1Cn1cncn1 | 1.7 nM | 2570 nM | 1510 | 
CC(NC(=O)c1nn(-c2ccc(Cl)cc2Cl)c(-c2ccc(Br)cc2)c1Cn1cncn1)c1ccc(Br)cc1 (configuration not stated) | 1.4 nM | 6480 nM | 4630 | 28.2 nM
Cc1cccc(N2CCN(C(=O)c3nn(-c4ccccc4Cl)c(-c4ccc(Br)cc4)c3Cn3cncn3)CC2)c1C | 2.07 nM | 547 nM | 264 | 
CN1CCN(C(=O)c2nn(-c3ccc(Cl)cc3Cl)c(-c3ccc(Cl)cc3)c2Cn2cncn2)CC1 | 1420 nM |  |  | 
CC(NC(=O)c1nn(-c2ccccc2Cl)c(-c2ccc(Br)cc2)c1Cn1cncn1)c1ccc(Cl)cc1Cl (configuration not stated) | 2.2 nM | 2420 nM | 1100 | 
O=C(NC1(C(F)(F)F)CC1)c1nn(-c2ccc(Cl)cc2Cl)c(-c2ccc(Br)cc2)c1Cn1cncn1 | 3.31 nM |  |  | 
Cc1cccc(N2CCN(C(=O)c3nn(-c4ccc(Cl)cc4Cl)c(-c4ccc(Cl)cc4)c3Cn3cncn3)CC2)c1C | 11.5 nM |  |  | 
O=C(NC1CCCCCC1)c1nn(-c2ccccc2Cl)c(-c2ccc(Br)cc2)c1Cn1cncn1 | 2.7 nM |  |  | 
O=C(NC1(c2ccccc2)CC1)c1nn(-c2ccccc2Cl)c(-c2ccc(Br)cc2)c1Cn1cncn1 | 1.98 nM | 3200 nM | 1620 | 
N#CC1(NC(=O)c2nn(-c3ccccc3Cl)c(-c3ccc(Br)cc3)c2Cn2cncn2)CC1 | 19.6 nM |  |  | 
CC(NC(=O)c1nn(-c2ccccc2Cl)c(-c2ccc(Br)cc2)c1Cn1cncn1)c1ccc(Br)cc1 (configuration not stated) | 1.1 nM | 1790 nM | 1630 | 2.51 nM
O=C(NC1(C(F)(F)F)CCC1)c1nn(-c2ccc(Cl)cc2Cl)c(-c2ccc(Br)cc2)c1Cn1cncn1 | 3.87 nM |  |  | 
C[C@H]1CC[C@@H](NC(=O)c2nn(-c3ccc(Cl)cc3Cl)c(-c3ccc(Cl)cc3)c2Cn2cncn2)CC1 | 17.1 nM |  |  | 
CC(NC(=O)c1nn(-c2ccccc2Cl)c(-c2ccc(Cl)cc2)c1Cn1cncn1)c1ccc(Cl)cc1Cl (configuration not stated) | 2 nM | 3330 nM | 1660 | 
